# Measurements from different studies.
# Sample: Caco-2
SMILES,tested at,time,pH,quantity,result
CC(C)NCC(O)COc1cccc2ccccc12 (stereo not shown),,1 h,pH 7.4,Papp A→B,21.8 ×10⁻⁶ cm/s
C=CCc1ccc(O)c(-c2cc(CC=C)ccc2O)c1,0.05 mg/mL,4 h,pH 7.4,Papp A→B,9 ×10⁻⁶ cm/s
O=C(CCCN1CCC2(CC1)C(=O)NCN2c1ccccc1)N(CC1CCCCC1)c1ccccc1,,,,Papp A→B,2.83 ×10⁻⁶ cm/s
N=c1c2c(-c3ccccc3)c(-c3ccccc3)n(Cc3ccccc3)c2ncn1[C@H]1CC[C@H](O)CC1,3 µM,2 h,pH 7.4,Papp B→A,2 ×10⁻⁶ cm/s
COc1ccc2c(c1)[C@]13CCCC[C@@H]1[C@H](C2)N(C)CC3,10 µM,,pH 6.5,Papp B→A,69.6 ×10⁻⁶ cm/s
COC(=O)N[C@H](C(=O)NN(CCC[C@@]1(Cc2ccccc2)C(=O)N([C@H]2c3ccccc3C[C@H]2O)C[C@H]1O)Cc1ccc(Br)cc1)C(C)(C)C,10 µM,1 h,pH 7.4,Papp A→B,> 20 ×10⁻⁶ cm/s
C/N=c1\nc(-c2ccccc2)n(-c2ccccc2)s1,20 µM,95 min,,Papp B→A,37.4 ×10⁻⁶ cm/s
C=C(CCC=C(C)C)[C@H]1CC[C@]2(C)[C@@H]1[C@H](O)C[C@@H]1[C@@]3(C)C[C@@H](O)[C@H](O[C@@H]4O[C@H](CO)[C@@H](O)[C@H](O)[C@H]4O[C@@H]4O[C@H](CO)[C@@H](O)[C@H](O)[C@H]4O)C(C)(C)[C@@H]3CC[C@]12C,1 mg/mL,,pH 7.4,Papp,3.56 ×10⁻⁶ cm/s
COc1cc2c(c(OC)c1OC)-c1ccc(OC)c(=O)cc1[C@@H](NC(C)=O)CC2,,,,Papp B→A,4.9 ×10⁻⁶ cm/s
CC[C@@]1(O)C(=O)OCc2c1cc1n(c2=O)Cc2cc3ccccc3nc2-1,,105 min,,Papp B→A,~3.5 ×10⁻⁶ cm/s
C[C@]12C[C@@H](O)[C@H]3[C@@H](CC[C@]4(O)C[C@@H](O)C[C@@H](O)[C@]34CO)[C@@]1(O)CC[C@@H]2c1cn(Cc2ccccc2)nn1,,40 min,pH 6.5,Papp B→A,0.14 ×10⁻⁶ cm/s
NC[C@H]1O[C@@H](O[C@@H]([C@H](NCCCC(=O)NCc2ccc(N3CCC(Oc4ccc(OC(F)(F)F)cc4)CC3)cc2)C(N)=O)[C@H]2O[C@@H](n3ccc(=O)[nH]c3=O)C(O)C2O)[C@H](O)[C@@H]1O (stereo partly shown),,,,Papp,< 1 ×10⁻⁶ cm/s
C[C@H]1O[C@@H](O[C@H]2[C@@H](O)C[C@H](O[C@H]3[C@@H](O)C[C@H](O[C@H]4CC[C@@]5(C)[C@H](CC[C@@H]6[C@@H]5C[C@@H](O)[C@]5(C)[C@@H](C7=CC(=O)OC7)CC[C@]65O)C4)O[C@@H]3C)O[C@@H]2C)C[C@H](O)[C@@H]1O,10 µM,1 h,pH 7.4,Papp B→A,22.8 ×10⁻⁶ cm/s
